Experimental findings from the array DNA melting data of Ke et al. (doi:10.1101/2024.01.08.574731) are described below.

Series [1] is described as follows: folding enthalpy; higher = less favourable; fluorescence melt of hairpins on a sequencing array, two-state fit. The settings on record: sodium 0.088 M. The method in brief:
(§1)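 Cy3 fluorescence of library hairpins on a sequenced MiSeq flow cell, with annealed Cy3 and quencher oligos, was imaged in 50 mM Na-HEPES pH 8.0, 25 mM NaCl in 2.5 °C steps up to 60 °C. Signals were normalised to pre-quench Cy3 and to control variants. Melting temperature and folding enthalpy came from bootstrapped two-state fits, inverse-variance combined over four replicates. Fitted temperatures were raised by 9.35 °C to match UV melts.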

The nature of series [2]: melting temperature; fluorescence melt of hairpins on a sequencing array, two-state fit, raised by 9.35 °C to match UV melts. The settings on record: sodium 0.088 M. The method in brief: as §1

In the case of CGTCCGGAAACGGAAACG ((((((....)))..))), the folding enthalpy in series [1] is -20.9 kcal/mol. For the same sequence, in series [2], the Tm was 40.5 °C.
Taken in the same sequence, the figures for GGTCGATCGAAAGATACC (((..(((....)))))) were -6.77 kcal/mol and 26.2 °C.
On to GATAGTGGAAACGCTATC (((((.(....).))))), for which, in series [1], the folding enthalpy was -25.7 kcal/mol. Further, in series [2], the Tm was 42.9 °C.
For GTCGCCGGAAACGACGAC ((((.((....)).)))), in that order: -43.5 kcal/mol and 57.5 °C.
For GTGGCGTCGAAAGACCAC (((..(((....)))))), in that order: -12.9 kcal/mol and 44.5 °C.
In the case of GTGAAAGGAAACTTTTAC ((.((((....)))).)), the folding enthalpy in series [1] is -22.9 kcal/mol. In addition, in series [2], the Tm stood at 31.3 °C.
Taken in the same sequence, the figures for GCGATATATCGC ((((....)))) were -25.9 kcal/mol and 55.6 °C.
For GGTAACGAAAGTTCGACC ((((((....)))..))), the folding enthalpy in series [1] is -16 kcal/mol. For the same sequence, in series [2], the Tm stood at 28 °C.
Taken in the same sequence, the figures for GATTTTGGAAACAAGATC (((.(((....))).))) were -22.4 kcal/mol and 33.6 °C.
Taken in the same sequence, the figures for GCGGTCGAAAGACGACGC ((((((....)))..))) were -37.4 kcal/mol and 53.8 °C.
Taken in the same sequence, the figures for GGCCTGCCGAAAGGCGCC (((..(((....)))))) were -13.7 kcal/mol and 49.4 °C.
On to GTTTCAGGAAACCGAAAC (((((.(....).))))), for which, in series [1], the folding enthalpy was -30 kcal/mol. In addition, the Tm in series [2] worked out at 37.4 °C.
For GAGTGACGAAAGTCCTC (((.(((....)))))), in that order: -19.5 kcal/mol and 47.9 °C.
Taken in the same sequence, the figures for GATCAGGGTACTGATC ((((((....)))))) were -41 kcal/mol and 55.5 °C.
Taken in the same sequence, the figures for GATCCTGGAAGGATC ((((((...)))))) were -31.6 kcal/mol and 62.8 °C.
In the case of CGCCCGGAAACGGATGCG ((((((....)))..))), the folding enthalpy in series [1] was -25 kcal/mol. Further, the Tm in series [2] came out at 48.4 °C.
Turning to GTAGGTGGAAACGTCTAC ((((..(....)..)))), the folding enthalpy in series [1] was -16.8 kcal/mol. Besides, the Tm in series [2] was found to be 28.8 °C.
Regarding GCTCGTGCGAAAGCAAGC (((..(((....)))))), the folding enthalpy in series [1] is -7.01 kcal/mol. Further, the Tm in series [2] amounted to 45.5 °C.
For GGAACTCGAAAGAGTCC (((.(((....)))))), in that order: -19.5 kcal/mol and 49.2 °C.
As to GTTGGTGGAAACACCAGC (.(((((....))))).), the folding enthalpy in series [1] was -21.5 kcal/mol. Moreover, the Tm in series [2] came out at 50.6 °C.
For GTTAAGGCGAAAGCCAAC (((..(((....)))))), the folding enthalpy in series [1] was -11 kcal/mol. Further, the Tm in series [2] was found to be 32.8 °C.
GCTTTGGAAACAAAGC ((((((....)))))): in series [1], the folding enthalpy is -38.1 kcal/mol. The Tm in series [2] came out at 57.4 °C.
For GCAATGCGAAAGCATAGC ((.((((....)))).)), in that order: -18.6 kcal/mol and 57.8 °C.
For GGACACCGAAAGGTTTCC (((.(((....))).))), in that order: -32.8 kcal/mol and 48.2 °C.
On to CAAACGAAAGTTTG (((((....))))), for which, in series [1], the folding enthalpy is -23 kcal/mol. In addition, in series [2], the Tm worked out at 53 °C.
In the case of GATCCTCTAGAGGATC ((((((....)))))), the folding enthalpy in series [1] is -42.6 kcal/mol. Further, in series [2], the Tm is 56.4 °C.
Taken in the same sequence, the figures for CAGTAGAAATACTG (((((....))))) were -15.3 kcal/mol and 38.6 °C.
For GCAATCGGAAACGGTTGC ((((.((....)).)))), in that order: -43.8 kcal/mol and 55.8 °C.
Taken in the same sequence, the figures for GATCGTCGACACGATC ((((((....)))))) were -43.9 kcal/mol and 52.2 °C.
In the case of GTCGCCGAAAGGCTGAC ((((((....))).))), the folding enthalpy in series [1] was -17.8 kcal/mol. In addition, the Tm in series [2] was determined as 57.1 °C.
Taken in the same sequence, the figures for GCTTGACGAAAGTCTAGC (((.(((....))).))) were -35.2 kcal/mol and 55.2 °C.
For GGGTGTGGAAACACGTCC ((..(((....)))..)), in that order: -13.6 kcal/mol and 40.1 °C.
In the case of GGCAAGGAAACTTGCC ((((((....)))))), the folding enthalpy in series [1] was -37 kcal/mol. The Tm in series [2] came out at 64.7 °C.
For GATCCGGACTCGGATC ((((((....)))))), in that order: -49.4 kcal/mol and 59.2 °C.
Taken in the same sequence, the figures for GGGGACGAAAGTCGCCC ((((((....))).))) were -13.9 kcal/mol and 64.9 °C.
Taken in the same sequence, the figures for GATCAGTAACCTGATC ((((((....)))))) were -27.6 kcal/mol and 47.4 °C.
Turning to GATCGTATTTACGATC ((((((....)))))), the folding enthalpy in series [1] is -42.5 kcal/mol. In addition, the Tm in series [2] is 57.6 °C.
For GATCGAGTAATCGATC ((((((....)))))), in that order: -39 kcal/mol and 57.4 °C.
Taken in the same sequence, the figures for GATCCTTCGAAGGATC ((((((....)))))) were -49.6 kcal/mol and 54.1 °C.
Taken in the same sequence, the figures for GTATGTCGAAAGACTAC (((.(((....)))))) were -19.2 kcal/mol and 41.3 °C.
Turning to GCCGAGCGAAAGCTGTGC ((..(((....)))..)), in series [1], the folding enthalpy was -15.2 kcal/mol. Moreover, the Tm in series [2] was determined as 41.2 °C.
Taken in the same sequence, the figures for GGATTCCGAAAGGATCC (((.(((....)))))) were -29.1 kcal/mol and 49.6 °C.
In the case of GATCGCCGACGCGATC ((((((....)))))), the folding enthalpy in series [1] was -35.7 kcal/mol. Further, the Tm in series [2] amounted to 66.5 °C.
For GCGGAAAGCCGC ((((....)))), in that order: -16.3 kcal/mol and 48.5 °C.
Taken in the same sequence, the figures for GTCATGGGAAACCGTGAC ((((.((....)).)))) were -42.3 kcal/mol and 52.9 °C.
Turning to GTCGTCGGAAACGACGGC (.(((((....))))).), the folding enthalpy in series [1] was -25.2 kcal/mol. For the same sequence, the Tm in series [2] is 65.5 °C.
For GCAAGGCGAAAGCATGGC ((.(.((....)).).)), in that order: -18 kcal/mol and 47.8 °C.
On to GGGTCGCCGAAAGGCCCC (((..(((....)))))), for which the folding enthalpy in series [1] is -11.1 kcal/mol. Further, the Tm in series [2] turned out to be 46.4 °C.
Taken in the same sequence, the figures for GCGAAGCGAAAGCTTTGC ((.((((....)))).)) were -22.4 kcal/mol and 62.6 °C.
On to GTCATTGGAAACGATGAC (((((.(....).))))), for which the folding enthalpy in series [1] was -41.1 kcal/mol. In addition, in series [2], the Tm was determined as 46.7 °C.
Taken in the same sequence, the figures for GCCCTTTCGAAAGAAGGC (((..(((....)))))) were -33.3 kcal/mol and 37.6 °C.
As to GAAAGCGAAAGCTTATTC ((((((....)))..))), the folding enthalpy in series [1] was -10.9 kcal/mol. In series [2], the Tm came out at 32.7 °C.
Taken in the same sequence, the figures for GATCCTCCGAGGATC ((((((...)))))) were -33.1 kcal/mol and 53.1 °C.
For GCCAGACCGAAAGGTGGC (((..(((....)))))), in that order: -42.4 kcal/mol and 53.7 °C.
For GTCACTCGAAAGAGGGAC (((.(((....))).))), in that order: -50.4 kcal/mol and 60.9 °C.
